Experiments:
[1] = Area under concentration-time curve of compound was determined in rat at 25 mg/kg orally; format: ADME, organism-based; design: dose 25 mg/kg, route oral; conditions: in vivo, po
Method in brief: (§1)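 Single-dose PK in Sprague–Dawley rats, New Zealand rabbits, Beagle dogs and cynomolgus monkeys. Dosing was 25 mg/kg oral or 5 mg/kg iv. Plasma concentration–time profiles gave the apparent elimination half-life (T1/2) and the area under the concentration–time curve (AUC). Parameters are reported as means.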

Stromelysin-1 = Stromelysin-1 (Homo sapiens, UniProt P08254); experiment: Inhibition of Matrix metalloprotease-3
Method in brief: (§2)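 Each inhibitor concentration was tested in triplicate. IC50 came from a four-parameter logistic fit of data within a single experiment and is reported as the mean of the triplicate values.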

[2] = Apparent elimination half life of compound was determined in rabbit at 5 mg/kg intravenously admn.; format: ADME, organism-based, Oryctolagus cuniculus; design: dose 5 mg/kg, route intravenous; conditions: in vivo, iv; method in brief: as §1
[3] = In vivo inhibitory activity against Matrix metalloprotease enzyme by dialysis implant assay, value is relative to activity of CGS-27023 (48+/-3) at 25 mg/kg. po; format: functional
[4] = biological target: Matrix metalloproteinase-14 (Homo sapiens, UniProt P50281); experiment: Inhibition of Matrix metalloprotease-14
Method in brief: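 Inhibitor concentrations run in triplicate; IC50 from a four-parameter logistic fit within a single experiment, reported as the mean of triplicate values.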

[5] = Area under concentration-time curve of compound was determined in rat at 5 mg/kg intravenously admn.; format: ADME, organism-based; design: dose 5 mg/kg, route intravenous; conditions: in vivo, iv, read-out: AUC 0; method in brief: as §1
Oryctolagus cuniculus = experiment: Effect of compound on cartilage in surgically induced osteoarthritis (OA) model in rabbit at 25 mg/kg, value are relative to activity of RS-130830 (7.9+/-1.5) at 25 mg/kg; format: ADME, organism-based, Cartilage tissue; conditions: in vivo
Method in brief: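 Rabbits had anterior cruciate ligament transection plus meniscectomy in one knee, with sham surgery on the contralateral knee. From day 10 after surgery, groups of 12 were dosed once daily by oral gavage with vehicle, test compound or the RS-130830 reference for 4 weeks. Knee joints were then collected and scored for gross pathological changes by blinded investigators.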

[6] = Maximum plasma concentration of compound was determined in monkey at 25 mg/kg orally; format: ADME, organism-based; design: dose 25 mg/kg, route oral; conditions: simiiformes, po
Method in brief: (§3)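 Single oral dose of 25 mg/kg in Sprague–Dawley rats, New Zealand rabbits, Beagle dogs and Cynomolgus monkeys. Mean plasma pharmacokinetics; Cmax is the maximum plasma concentration and Tmax is the time of peak concentration.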

[7] = Time of peak concentration of compound was determined in monkey at 25 mg/kg orally; format: ADME, organism-based; design: dose 25 mg/kg, route oral; conditions: simiiformes, in vivo, po; method in brief: as §3
[8] = Volume of distribution at steady state of compound was determined in rat at 5 mg/kg intravenously admn.; format: ADME, organism-based; design: dose 5 mg/kg, route intravenous; conditions: in vivo, iv, read-out: Vdss
Method in brief: (§4)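 Single iv dose of 5 mg/kg in Sprague–Dawley rats, New Zealand rabbits, Beagle dogs and Cynomolgus monkeys. Mean plasma pharmacokinetics: C0 is the concentration at T=0, Vdss the volume of distribution at steady state, and CLT the total clearance.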

[9] = Time of peak concentration of compound was determined in rabbit at 25 mg/kg orally; format: ADME, organism-based, Oryctolagus cuniculus; design: dose 25 mg/kg, route oral; conditions: in vivo, po; method in brief: as §3
Collagenase 3 = Collagenase 3 (Homo sapiens, UniProt P45452)
[10] = Total clearance of compound was determined in rat at 5 mg/kg intravenously admn.; format: ADME, organism-based; design: dose 5 mg/kg, route intravenous; conditions: in vivo, iv, read-out: CLT; method in brief: as §4
[11] = Area under concentration-time curve of compound was determined in dog at 5 mg/kg intravenously admn.; format: ADME, organism-based, Canis lupus familiaris; design: dose 5 mg/kg, route intravenous; conditions: in vivo, iv, read-out: AUC 0; method in brief: as §1
[12] = Total clearance of compound was determined in rabbit at 5 mg/kg intravenously admn.; format: ADME, organism-based, Oryctolagus cuniculus; design: dose 5 mg/kg, route intravenous; conditions: in vivo, iv, read-out: CLT; method in brief: as §4
[13] = Area under concentration-time curve of compound was determined in dog at 25 mg/kg orally; format: ADME, organism-based, Canis lupus familiaris; design: dose 25 mg/kg, route oral; conditions: in vivo, po; method in brief: as §1
[14] = Maximum plasma concentration of compound was determined in rabbit at 25 mg/kg orally; format: ADME, organism-based, Oryctolagus cuniculus; design: dose 25 mg/kg, route oral; conditions: po; method in brief: as §3
[15] = Total clearance of compound was determined in monkey at 5 mg/kg intravenously admn.; format: ADME, organism-based; design: dose 5 mg/kg, route intravenous; conditions: simiiformes, in vivo, iv, read-out: CLT; method in brief: as §4
[16] = Volume of distribution at steady state of compound was determined in dog at 5 mg/kg intravenously admn.; format: ADME, organism-based, Canis lupus familiaris; design: dose 5 mg/kg, route intravenous; conditions: in vivo, iv, read-out: Vdss; method in brief: as §4
[17] = Apparent elimination half life of compound was determined in dog at 25 mg/kg orally; format: ADME, organism-based, Canis lupus familiaris; design: dose 25 mg/kg, route oral; conditions: in vivo, po; method in brief: as §1
[18] = Apparent elimination half life of compound was determined in rabbit at 25 mg/kg orally; format: ADME, organism-based, Oryctolagus cuniculus; design: dose 25 mg/kg, route oral; conditions: in vivo, po; method in brief: as §1
[19] = Area under concentration-time curve of compound was determined in rabbit at 25 mg/kg orally; format: ADME, organism-based, Oryctolagus cuniculus; design: dose 25 mg/kg, route oral; conditions: in vivo, po; method in brief: as §1
[20] = Maximum plasma concentration of compound was determined in dog at 25 mg/kg orally; format: ADME, organism-based, Canis lupus familiaris; design: dose 25 mg/kg, route oral; conditions: po; method in brief: as §3
[21] = Peak concentration of compound at Time = 0 was determined in rabbit at 5 mg/kg intravenously admn.; format: ADME, organism-based, Oryctolagus cuniculus; design: dose 5 mg/kg, route intravenous; conditions: in vivo, iv; method in brief: as §4
Neutrophil collagenase = Neutrophil collagenase (Homo sapiens, UniProt P22894); experiment: Inhibition of Matrix metalloprotease-8; method in brief: as §2
[22] = Peak concentration of compound at Time = 0 was determined in rat at 5 mg/kg intravenously admn.; format: ADME, organism-based; design: dose 5 mg/kg, route intravenous; conditions: in vivo, iv; method in brief: as §4

Chain of Neutrophil collagenase (P22894 whole entry): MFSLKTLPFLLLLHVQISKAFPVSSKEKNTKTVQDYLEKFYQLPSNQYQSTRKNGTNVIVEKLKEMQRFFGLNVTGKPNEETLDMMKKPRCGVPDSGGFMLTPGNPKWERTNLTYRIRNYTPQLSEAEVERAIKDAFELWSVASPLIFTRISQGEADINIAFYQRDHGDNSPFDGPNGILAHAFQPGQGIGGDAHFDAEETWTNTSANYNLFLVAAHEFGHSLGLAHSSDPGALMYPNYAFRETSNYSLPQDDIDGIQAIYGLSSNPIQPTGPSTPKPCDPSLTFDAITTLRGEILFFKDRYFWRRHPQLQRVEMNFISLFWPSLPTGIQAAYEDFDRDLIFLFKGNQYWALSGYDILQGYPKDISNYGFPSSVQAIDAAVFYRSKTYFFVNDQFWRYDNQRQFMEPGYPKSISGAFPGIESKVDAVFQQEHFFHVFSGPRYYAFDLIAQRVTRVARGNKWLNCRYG
Chain of Stromelysin-1 (P08254 whole entry): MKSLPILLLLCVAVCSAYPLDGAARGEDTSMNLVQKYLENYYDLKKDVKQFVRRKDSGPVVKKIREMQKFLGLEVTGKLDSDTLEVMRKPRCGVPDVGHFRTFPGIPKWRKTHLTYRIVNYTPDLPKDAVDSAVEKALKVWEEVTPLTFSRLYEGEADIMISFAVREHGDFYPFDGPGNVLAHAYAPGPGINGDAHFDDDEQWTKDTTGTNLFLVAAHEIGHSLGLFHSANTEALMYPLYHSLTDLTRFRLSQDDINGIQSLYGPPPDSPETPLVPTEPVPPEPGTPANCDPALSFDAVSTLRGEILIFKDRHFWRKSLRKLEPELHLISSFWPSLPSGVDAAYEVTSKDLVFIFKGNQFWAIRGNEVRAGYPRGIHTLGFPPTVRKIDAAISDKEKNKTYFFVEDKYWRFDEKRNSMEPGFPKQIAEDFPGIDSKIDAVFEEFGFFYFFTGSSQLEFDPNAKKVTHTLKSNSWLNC

AUC [1]: 899 µg·h/mL
IC50 (Stromelysin-1): 55 nM
half-life [2]: 11.8 h
IC50 [4]: 7 nM
AUC [5]: 327 µg·h/mL
Average gross pathology scores+/- SE (Oryctolagus cuniculus): 6.8
Cmax [6]: 50.3 µg/mL
Tmax [7]: 5.7 h
Vd [8]: 0.1 L/kg
Tmax [9]: 10 h
IC50 (Collagenase 3): 1 nM
clearance [10]: 0.3 mL/min/kg
AUC [11]: 786 µg·h/mL
clearance [12]: 0.1 mL/min/kg
AUC [13]: 1810 µg·h/mL
Cmax [14]: 22.7 µg/mL
clearance [15]: 0.1 mL/min/kg
Vd [16]: 0.1 L/kg
half-life [17]: 17.6 h
half-life [18]: 7.14 h
AUC [19]: 363 µg·h/mL
Cmax [20]: 96.3 µg/mL
C0 [21]: 126 µg/mL
IC50 (Neutrophil collagenase): 1 nM
C0 [22]: 329 µg/mL
SMILES: O=C(NO)C1(S(=O)(=O)c2ccc(Oc3ccc(Cl)cc3)cc2)CCN(Cc2ccccc2)CC1
inhibition in vivo at 25 mg/kg [3]: 53%
